# Screening results (PubChem BioAssay)
# Most compounds without a hit are left out; they make up all but 1.2% or so of the library.
# Rin1-Abl PPI inh: inhibitors of Rin1-Abl protein binding, primary screen, biochemical, TR-FRET | Tyrosine-protein kinase ABL1 (Homo sapiens) + Ras and Rab interactor 1 (Homo sapiens), … | inhibition, % at 7.35 µM | 0.4% of 360,000 active | AID 588664, 2011; in the data active = inhibition above about 5%, passing the limit was not always enough
# ARFGAP1 inhibitor: inhibitors of rat ARFGAP1 GAP activity, primary screen, biochemical, fluorescence polarization, GDP tracer; ADP-ribosylation factor GTPase-activating protein 1 (Rattus norvegicus), Q62848; Arfgap1-stimulated ARF1 GTP hydrolysis, GDP FP detection; inhibition, % at 16.5 µM; 0.26% of 360,000 active; AID 651572, 2012;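 active = inhibition above a per-plate limit, mean inhibition of low control wells plus 3 SD, cut at about 25% in these data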;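 note: 0% = DMSO wells with enzyme and 100% = wells lacking Arfgap1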
#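 Material: truncated rat Arfgap1 GAP domain; Incubation: compound-enzyme preincubation 20 min, reaction 120 min, detection 60 min, 25 °C; Read-out: percent inhibition of Arfgap1-stimulated GTP hydrolysis; Technique: FP, GDP Alexa 633 tracer displaced from anti-GDP antibody, 620/688 nm; Controls: No-Arfgap1 wells (100%) versus DMSO full-reaction wells (0%); Replication: single well per compound.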
# ASAP1 GAP inh: inhibitors of human ASAP1 ArfGAP activity, primary screen, biochemical, fluorescence polarization; inhibition, % at 16.5 µM; 0.19% of 360,000 active; AID 624377, 2012; ASAP1-stimulated ARF1 GTP hydrolysis, GDP FP detection; in the data active = inhibition above about 25%;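 note: 0% = vehicle with enzyme and substrate and 100% = no enzyme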
# GalR3 antag: GalR3 antagonists in HEK293 cells, primary screen, cell-based, fluorescence readout. HEK293 GalR3-CNG cAMP membrane potential fluorescence; galR3 body fused to GalR1 C-terminus. inhibition, % at 3 µM. Galanin receptor type 3 (Homo sapiens), O60755. 0.44% of 360,000 active;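 active = inhibition above the screen-wide average plus 3 SD, cut at about 13% in these data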;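 note: forskolin and galanin both at EC90 stimulate the cells; cAMP rise reported by CNG channel membrane potential dye signal; 0% = forskolin plus galanin with DMSO and 100% = forskolin alone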
# ASAP1 inh confirm: ASAP1 GAP activity inhibitors, confirmation, biochemical, fluorescence polarization, human, triplicate. shares compounds with ASAP1 GAP inh. ASAP1-stimulated Arf1 GTPase, GDP fluorescence polarization. inhibition, % at 16.5 µM. 37% of 620 active;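 active = mean inhibition over triplicates exceeds the hit threshold derived for the earlier primary screening run, cut at about 25% in these data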
# ARFGAP1 inh conf: ARFGAP1 inhibitor hit confirmation, biochemical, fluorescence polarization, triplicate; shares compounds with ARFGAP1 inhibitor; ARFGAP1-stimulated ARF1 GTP hydrolysis, GDP tracer FP; inhibition, % at 16.5 µM; 30% of 890 active;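 active = average inhibition over triplicates above the hit cutoff set in the earlier primary screen, cut at about 25% in these data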;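 note: 0% = Arfgap1 plus ARF1-GTP with DMSO and 100% = wells lacking Arfgap1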
# * hit, by the source's call; x = no result given; + = active, no number.
SMILES,Rin1-Abl PPI inh,ARFGAP1 inhibitor,ASAP1 GAP inh,GalR3 antag,ASAP1 inh confirm,ARFGAP1 inh conf
COC(=O)[C@]12C[C@H](CC(=O)NCc3ccc(OC)c(OC)c3)C(=O)N(CCC3=CCCCC3)C1=C[C@H](C(C)(C)C)O[C@@H]2C,x,8,-11,-4,x,x
Nc1nc(SCc2ccc(Cl)cc2Cl)nc2nc3c(cc12)CCCC3,-3,47*,31*,-3,69*,68*
COC(=O)c1nnn(CC(=O)Nc2cc(Cl)ccc2C)c1C(=O)OC,0,7,2,1,x,x
CCN(CC)CCOC(=O)c1ccc(N/C=C(/C#N)c2nc(-c3ccc(OC)cc3)cs2)cc1,-3,28*,48*,1,51*,55*
Cc1cc(OCC(=O)Nc2ccc3oc(-c4ccncc4)nc3c2)ccc1Cl,1,14,28*,-6,131*,x
CC(=O)Nc1ccc(NC(=O)c2ccc(-c3ccc([N+](=O)[O-])cc3)o2)cc1,-4,62*,130*,3,164*,+
COc1ccc(CCNC(=O)Cn2nc(C)c3c(C)n(-c4ccccc4)nc3c2=O)c(OC)c1,0,-3,-10,3,x,x
COc1ccc(N2C(=O)[C@@H]3[C@H](C2=O)[C@H]2c4ccccc4C=CN2[C@@H]3C(C)=O)cc1,0,22,49*,-6,18,x
COc1cc2c3nnc(-c4ccc(F)cc4)c-3cn(Cc3ccc(F)cc3)c2cc1OC,-5,15,13,0,x,x
CC(=O)Nc1cccc(-c2ccnc3c2CC(C(=O)NCc2ccc(F)c(F)c2)O3)c1 (stereo not given),1,-6,7,-6,x,x
COc1ccc(/C=C2\Oc3cc(OCC(N)=O)ccc3C2=O)cc1OC,-6,32*,35*,-10,47*,45*
CC(=O)c1ccc(-c2cnc3c(NC=O)cc(-c4ccc(N5CCN(C)CC5)cc4)cn23)cc1,-3,63*,81*,-7,155*,139*
COc1cc2c3nnc(-c4ccc(F)cc4)c-3cn(Cc3ccccc3)c2cc1OC,-9,36*,79*,4,60*,29*
CCC(/C=C1\Sc2ccc(OC)cc2N1CCO)=C\c1sc2ccc(OC)cc2[n+]1CCO,-14,42*,32*,-7,35*,25*
Cc1cccc(C(=O)Nc2cccc(OC(=O)c3cccc(C)c3)c2)c1,0,5,3,-9,x,x
O=C1N=C(N2CCOCC2)S/C1=C/c1ccc(-c2ccc(F)cc2)o1,-5,30*,33*,-7,58*,49*
COC(=O)CSc1nnc2n(-c3ccc(OC)cc3)c(=O)c3c4c(sc3n12)CCCCC4,0,62*,39*,-7,42*,75*
CCCCc1c(-c2ccccc2OC)ncn1Cc1cc(F)ccc1F,x,4,1,-2,x,x
COc1ccc(Br)cc1CSC(=N)N,9,-1,-2,-5,x,x
Cc1ccc(-c2ccc(/C=C3\SC(N4CCOCC4)=NC3=O)o2)cc1,-9,37*,49*,-5,116*,87*
Cc1cc(C)cc(NC(=O)c2cccc(NC3=NC4CS(=O)(=O)CC4S3)c2)c1 (stereo not given),0,7,-4,x,x,x
COc1ccc(/C=N\NC(=O)c2ccc([N+](=O)[O-])cc2)cc1COc1c(F)c(F)cc(F)c1F,-3,82*,52*,-2,58*,99*
C=CCOc1ccc(/C=N/NC(=O)c2cc3c(OC)cc(OC)cc3[nH]2)cc1,-4,10,14,-8,x,x
Nc1[nH]c(C(=O)c2ccc(Cl)cc2)c(-c2ccc(Br)cc2)c1C(=O)c1c[nH]c2ccc(F)cc12,x,-5,4,4,x,x
COc1cccc(CNC(=O)[C@H]2CCCN2C(=O)[C@H]2CCCN2C(=O)c2ccccc2C(F)(F)F)c1,x,-2,18,-6,x,x
SMILES,Rin1-Abl PPI inh,ARFGAP1 inhibitor,ASAP1 GAP inh,GalR3 antag,ASAP1 inh confirm,ARFGAP1 inh conf
COc1ccc(N2CCN(C(=S)NCc3ccccc3)CC2)cc1,-1,38*,37*,-2,7,6
Cc1ccc2cc3cc(C(=O)NCc4ccc5c(c4)OCO5)oc3nc2c1,1,68*,54*,-3,28*,110*
CC(=O)Nc1ccc(NC(=O)CSc2ccc(-c3ccc(-n4ccnc4)cc3)nn2)cc1,0,25*,66*,-3,71*,72*
N#CC1C(=O)Nc2cccnc21 (stereo not given),2,28*,30*,-4,1,-2
COc1cccc(CN(C)C(=O)[C@H]2O[C@@H](n3cnc4c(=O)[nH]c(N)nc43)[C@H](O)[C@@H]2O)c1,x,-9,-4,-6,x,x
Cc1[nH][nH]c(=O)c1C(c1ccc(-c2ccc(Cl)c(C(=O)O)c2)o1)c1c(C)[nH][nH]c1=O,5,25*,42*,-4,11,-2
Cc1cc(N2CCOCC2)nc(SCC(=O)c2ccccc2)n1,10,6,-13,1,x,x
COc1cccc(NC(=O)Cn2nnc(C(=O)Nc3cc(Cl)ccc3OC)c2N)c1,-5,138*,77*,-3,109*,199*
CC1=CC2=NC(=O)/C(=C\c3ccc(-c4cccc(Cl)c4)o3)C(=N)N2O1,-2,41*,58*,3,87*,131*
O=C(Nc1ccc2oc(-c3cccnc3)nc2c1)c1ccc2c(c1)OCCO2,-5,42*,27*,-5,38*,114*
Cc1ccc2nc(SCC(=O)N3CCC(Cc4ccccc4)CC3)nc(=O)n2c1,0,59*,26*,0,41*,68*
COC(=O)C1=C(C)N(Cc2ccc(C(F)(F)F)cc2)C(=NCc2ccccc2)NC1c1cccc(Cl)c1 (stereo not given),x,-6,-5,-7,x,x
Cn1c(=O)n(CCOc2ccc(Cl)cc2Cl)c2ccccc21,-2,30*,40*,-6,47*,44*
COc1ccccc1Nc1c([N+](=O)[O-])cncc1[N+](=O)[O-],-3,7,2,-6,x,x
O=C1NC(=O)C2(CCCc3ccc(N(CCO)CCO)cc32)N1 (stereo not given),x,4,4,-2,x,x
O=C(Nc1ccn(CCOC(=O)c2ccccc2)c(=O)n1)c1ccccc1,14,-9,-15,-8,x,x
CCN(CC)c1ccc(C(=C2C=CC(=[N+](CC)CC)C=C2)c2ccc(S(=O)(=O)O)cc2S(=O)(=O)[O-])cc1,-19,121*,119*,-5,118*,132*
Cc1ccc(S(=O)(=O)NCC2CCN(C(=O)C(=O)c3cccs3)CC2)cc1,x,1,14,-5,x,x
O=C(NCCc1ccccc1Cl)[C@@H]1CCCN1C(=O)[C@H](Cc1cccnc1)NC(=O)N1CCOCC1,x,-1,-4,-2,x,x
